Test results taken from ChEMBL document CHEMBL3399918, “In vitro radical scavenging and cytotoxic activities of novel hybrid selenocarbamates” (Bioorg Med Chem, 2015).

Assays:
[1] = Cytotoxicity against human PC3 cells after 72 hrs by MTT assay; type: functional; conditions: PC-3, 72 h
How it was run: (§1)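 CCRF-CEM, HT-29, PC-3 and HTB-54 cells grown in RPMI 1640 with 10% foetal calf serum, 2 mM L-glutamine, penicillin/streptomycin, 10 mM HEPES (pH 7.4). Five concentrations, 0.01–100 μM, 72 h at 37 °C, 5% CO2; MTT read-out. GI50, TGI and LC50 versus untreated controls; at least 3 independent experiments in quadruplicate.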

[2] = Cytotoxicity against human 184B5 cells after 72 hrs by MTT assay; type: cell-based; conditions: for GI50 at 72 h: 184B5 cells; for LC50 / TGI: 184b5, 72 h
How it was run: (§2)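 Non-malignant lines: 184B5 (normal breast) in Hams F-12/DMEM (50:50) with published supplements; BEAS-2B (bronchial epithelium) in Hams F-12/DMEM (50:50) with 10% foetal calf serum, 2 mM L-glutamine, penicillin/streptomycin. Compounds at five concentrations, 0.01–100 μM, 72 h, 37 °C, 5% CO2; MTT read-out. GI50, TGI, LC50 relative to untreated controls; ≥3 independent experiments in quadruplicate.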

[3] = Antioxidant activity assessed as ABTS radical scavenging activity by measuring Trolox equivalent antioxidant capacity after 6 mins; type: physicochemical; conditions: 0.1 h
How it was run: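 ABTS dissolved in deionized water at 1 mg/mL, oxidised to radical cation with potassium persulfate (2.45 mM final), kept overnight at room temperature in dark, then diluted with 50% ethanol to A741 = 0.700 ± 0.02. Compound (1 mg/mL ethanol stock) added 1:10 (0.1 mg/mL); A741 decrease read after 6 min against 50% ethanol blank. Trolox positive control; quadruplicate; TEAC from calibration curve.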

[4] = system: MCF7; test: Cytotoxicity against human MCF7 cells after 72 hrs by MTT assay; type: functional; conditions: MCF7, 72 h; for CC50: read-out: LC50 (the source's name)
How it was run: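 MCF-7 cells grown in EMEM with 10% foetal calf serum, 2 mM L-glutamine, 100 units/mL penicillin, 100 µg/mL streptomycin. Exposed to five concentrations between 0.01 and 100 μM for 72 h, 37 °C, humidified 5% CO2; MTT read-out. GI50, TGI, LC50 relative to untreated controls; ≥3 independent experiments in quadruplicate.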

[5] = system: HT-29; test: Cytotoxicity against human HT-29 cells after 72 hrs by MTT assay; type: functional; conditions: HT-29, 72 h; how it was run: as §1
[6] = Cytotoxicity against human HTB-54 cells after 72 hrs by MTT assay; type: functional; conditions: HTB-54, 72 h; for CC50: read-out: LC50 (the source's name); how it was run: as §1
[7] = Cytotoxicity against human BEAS2B cells after 72 hrs by MTT assay; type: cell-based, BEAS-2B; conditions: for GI50 at 72 h: BEAS2B cells; for LC50 / TGI: beas-2b, 72 h; how it was run: as §2
[8] = system: CCRF-CEM; test: Cytotoxicity against human CCRF-CEM cells after 72 hrs by MTT assay; type: functional; how it was run: as §1
[9] = Antioxidant activity assessed as DPPH radical scavenging activity at 0.5 mg/ml after 180 mins; type: physicochemical; conditions: 3 h
How it was run: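 Compounds in absolute ethanol, serially diluted from 1 mg/mL, mixed 1:1 with […] in ethanol. Final range 0.016–0.5 mg/mL, 6 concentrations. Incubated at 37 °C in the dark, with decolourisation followed at 517 nm at several time intervals. % scavenged = (A vehicle control − A sample)/A control × 100. Quadruplicate; mean ± SD.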

[10] = Antioxidant activity assessed as ABTS radical scavenging activity at 0.1 mg/ml after 6 mins; type: physicochemical; conditions: 0.1 h
How it was run: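 Diluted with 50% ethanol to A741 0.700 ± 0.02. A741 decrease read after 6 min against a 50% ethanol blank. % scavenged relative to a vehicle-plus-radical control. Quadruplicate.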

CC(C)COC(=O)Nc1ccc([Se]C#N)cc1
GI50 [1]: 21.6 µM | LC50 (concentration causing 50% net cell kill) [1]: 73 µM | TGI [1]: 47.3 µM | GI50 at 72 h [2]: 5.8 µM | LC50 [2]: 60.9 µM | TGI [2]: 21.6 µM | Activity [3]: 5.09 µg/µL | GI50 [4]: 18.1 µM | TGI [4]: 45.5 µM | CC50 [4]: 73 µM | GI50 [5]: 8.1 µM | LC50 [5]: 63.7 µM | TGI [5]: 31.3 µM | GI50 [6]: 27.1 µM | TGI [6]: 51.2 µM | CC50 [6]: 75.4 µM | GI50 at 72 h [7]: 26.9 µM | LC50 [7]: 72.1 µM | TGI [7]: 49.5 µM | GI50 [8]: 9.3 µM | LC50 [8]: 68.7 µM | TGI [8]: 38.3 µM | inhibition (INH) [9]: 27.1%

N#C[Se]c1ccc(NC(=O)OCc2ccccc2)cc1
GI50 [1]: 3.7 µM | LC50 (concentration causing 50% net cell kill) [1]: 62.5 µM | TGI [1]: 27.8 µM | GI50 at 72 h [2]: 5 µM | LC50 [2]: 60.7 µM | TGI [2]: 21.9 µM | Activity [3]: 6.74 µg/µL | GI50 [4]: 8.7 µM | TGI [4]: 38.8 µM | CC50 [4]: 68.9 µM | GI50 [5]: 13.3 µM | LC50 [5]: 69.1 µM | TGI [5]: 41.2 µM | GI50 [6]: 27.6 µM | TGI [6]: 50.8 µM | CC50 [6]: 74 µM | GI50 at 72 h [7]: 0.1 µM | LC50 [7]: 66.6 µM | TGI [7]: 34.4 µM | GI50 [8]: 23.2 µM | LC50 [8]: 73.7 µM | TGI [8]: 48.4 µM | inhibition (INH) [9]: 3.7%

N#C[Se]c1ccc(NC(=O)Oc2ccc(F)cc2)cc1
GI50 [1]: 11.8 µM | LC50 (concentration causing 50% net cell kill) [1]: 69 µM | TGI [1]: 40.4 µM | GI50 at 72 h [2]: 6.9 µM | LC50 [2]: 64.4 µM | TGI [2]: 29.5 µM | Activity [3]: 20.8 µg/µL | inhibition (INH) [10]: > 25% | GI50 [4]: 8.3 µM | TGI [4]: 33.3 µM | CC50 [4]: 65.7 µM | GI50 [5]: 8.8 µM | LC50 [5]: 66.5 µM | TGI [5]: 37.6 µM | GI50 [6]: 25 µM | TGI [6]: 48.4 µM | CC50 [6]: 71.9 µM | GI50 at 72 h [7]: 19.8 µM | LC50 [7]: 71.4 µM | TGI [7]: 45.6 µM | GI50 [8]: 12.6 µM | LC50 [8]: 71.1 µM | TGI [8]: 41.9 µM

CCOC(=O)Nc1ccc([Se][Se]c2ccc(NC(=O)OCC)cc2)cc1
GI50 [1]: 28.8 µM | LC50 (concentration causing 50% net cell kill) [1]: 75.7 µM | TGI [1]: 52.2 µM | GI50 at 72 h [2]: 5.7 µM | LC50 [2]: 58.7 µM | TGI [2]: 16.7 µM | Activity [3]: 13.6 µg/µL | inhibition (INH) [10]: 21.3% | GI50 [4]: 9.9 µM | TGI [4]: 39 µM | CC50 [4]: 68.3 µM | GI50 [5]: 26 µM | LC50 [5]: 76.1 µM | TGI [5]: 51.1 µM | GI50 [6]: 31.2 µM | TGI [6]: 56.6 µM | CC50 [6]: 82 µM | GI50 at 72 h [7]: 16.1 µM | LC50 [7]: 71.9 µM | TGI [7]: 44 µM | GI50 [8]: 24.6 µM | LC50 [8]: 74.3 µM | TGI [8]: 49.5 µM | inhibition (INH) [9]: 37%

N#C[Se]c1ccc(NC(=O)OCC2c3ccccc3-c3ccccc32)cc1
GI50 [1]: 2 µM | LC50 (concentration causing 50% net cell kill) [1]: 70 µM | TGI [1]: 34.3 µM | GI50 at 72 h [2]: 5.5 µM | LC50 [2]: 62.5 µM | TGI [2]: 25.8 µM | Activity [3]: 7.02 µg/µL | GI50 [4]: 7.6 µM | TGI [4]: 34.6 µM | CC50 [4]: 67 µM | GI50 [5]: 15.5 µM | LC50 [5]: 70.2 µM | TGI [5]: 42.8 µM | GI50 [6]: 23.8 µM | TGI [6]: 48.4 µM | CC50 [6]: 73 µM | GI50 at 72 h [7]: 7.9 µM | LC50 [7]: 68.2 µM | TGI [7]: 38.4 µM | GI50 [8]: 7.5 µM | LC50 [8]: 66.7 µM | TGI [8]: 34.2 µM | inhibition (INH) [9]: > 25%

N#C[Se]c1ccc(NC(=O)Oc2ccccc2)cc1
GI50 [1]: 9.1 µM | LC50 (concentration causing 50% net cell kill) [1]: 68 µM | TGI [1]: 37.5 µM | GI50 at 72 h [2]: 0.4 µM | LC50 [2]: 61.2 µM | TGI [2]: 22.7 µM | Activity [3]: 29 µg/µL | inhibition (INH) [10]: > 25% | GI50 [4]: 4 µM | TGI [4]: 35.9 µM | CC50 [4]: 67.8 µM | GI50 [5]: 11.7 µM | LC50 [5]: 71.7 µM | TGI [5]: 41.7 µM | GI50 [6]: 26.2 µM | TGI [6]: 50.2 µM | CC50 [6]: 74.4 µM | GI50 at 72 h [7]: 8.9 µM | LC50 [7]: 69.3 µM | TGI [7]: 38.2 µM | GI50 [8]: 22.9 µM | LC50 [8]: 73.2 µM | TGI [8]: 48 µM | inhibition (INH) [9]: 19.3%
